Assay outcomes deposited in PubChem by several laboratories.
core dimer inh: HCV core protein dimerization inhibition. TR-FRET GST/Flag-core106 dimerization, 1536-well. inhibition, % at 5 µM. hit rate 0.33% among 300,000. AID 1899;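 active = inhibition above the mean of all tested compounds plus 3 SD, set per screening campaign, cut at about 45% in these data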
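Assay system: Tagged HCV core106 pair (GST and Flag) | Buffer or medium: KF-containing HEPES buffer, pH 7.45, DTT, CHAPS, BSA | Also added: Eu donor and XL665 acceptor anti-tag antibodies | Dosing: One concentration, 5 µM, in 0.5% DMSO | Timing: 4 h at 22.5 °C | Technique: TR-FRET 671 and 617 nm emission | Repeats: Singlicate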
Myeloid diff 2: myeloid differentiation induction; hit rate 1% among 360,000; AID 624256; ER-HoxA9 myeloid progenitors, lysozyme-GFP differentiation, flow cytometry; calls only at 10 µM;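 active = normalized GFP-positive differentiation at or above the plate's own cutoff, the solvent-only control mean plus 3 SD; inconclusive = no clear call, values can overlap the other calls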;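 note: cells exposed to compound for four days before flow analysis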
NadD inh: blocks S. aureus nicotinate mononucleotide adenylyltransferase; inhibition, % at 20 µM; purified NadD enzyme, colorimetric absorbance read-out; AID 602399; hit rate 0.78% among 360,000; in the data active = inhibition above about 26%
PP1 inh: PP1-alpha (human) inhibition in PP5 counter-screen | P62136 | purified PP1alpha, OMFP fluorescence | inhibition, % at 6.7 µM | hit rate 0.9% among 320,000 | AID 2235;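 active = inhibition above the mean inhibition of all tested compounds plus 3 SD, computed separately for each screening campaign, cut at about 15% in these data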
Target sequence (P62136 whole entry, looked up): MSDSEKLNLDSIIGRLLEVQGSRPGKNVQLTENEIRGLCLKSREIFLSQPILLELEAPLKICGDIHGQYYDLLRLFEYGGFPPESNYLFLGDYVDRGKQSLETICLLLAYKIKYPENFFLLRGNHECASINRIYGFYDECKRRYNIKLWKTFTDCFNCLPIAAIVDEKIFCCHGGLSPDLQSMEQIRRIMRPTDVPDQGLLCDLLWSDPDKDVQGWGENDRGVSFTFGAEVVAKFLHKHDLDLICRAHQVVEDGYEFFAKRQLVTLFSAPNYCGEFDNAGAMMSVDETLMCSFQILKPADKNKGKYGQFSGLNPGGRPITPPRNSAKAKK
CTSL1 counter: counter-screen for PFM18AAP inhibitors: inhibitors of F. hepatica cathepsin L1. hit rate 0.49% among 300,000. AID 1906. recombinant F. hepatica cathepsin L1, Z-Leu-Arg-MCA fluorescence. inhibition, % at 5.96 µM;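 active = inhibition above the mean of all tested compounds plus 3 SD, set per screening campaign, cut at about 17% in these data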
PP5 primary: inhibitors of human protein phosphatase 5 (PP5). P53041. purified PP5c, OMFP substrate fluorescence. inhibition, % at 6.7 µM. hit rate 0.18% among 320,000;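 active = inhibition above the campaign's mean inhibition across all tested compounds plus 3 SD, cut at about 9.5% in these data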
PP1 inh confirm: confirmation of human PP1 phosphatase inhibitors; purified PP1alpha, OMFP substrate fluorescence; AID 2358; inhibition, % at 6.7 µM; shares compounds with PP1 inh; hit rate 52% among 1,900;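 active = mean PP1 inhibition above a set limit taken from the earlier primary screen, cut at about 15% in these data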
PP5 inh counter: counter-screen for PP1 inhibitors: human PP5 phosphatase inhibition; shares compounds with PP1 inh; hit rate 4% among 1,900; purified PP5c, OMFP fluorescence; inhibition, % at 6.7 µM;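 active = mean PP5 inhibition over triplicate wells above about 9.5% taken from the earlier PP1 screen, limit read from the data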
Each line names hits and unclear results; the compound was inactive in the other large screens (follow-up assays come after a bar, where shown). Most compounds without a hit are left out; they make up all but 3.1% or so of the library.

COc1cc(/C=C2\CC/C(=C\c3cc(OC)c(O)c(OC)c3)C2=O)cc(OC)c1O	none (no result: Myeloid diff 2)
COC(=O)C1=C(CSc2nc3c(cc2C#N)CN(C)CC3)OC(N)=C(C#N)C1c1ccccc1F (stereo not given)	PP1 inh 18 | PP1 inh confirm inactive | PP5 inh counter inactive
Cc1cc(N2C(=O)C(O)=C(C(=O)c3cc4ccccc4o3)C2c2ccc([N+](=O)[O-])cc2)no1 (stereo not given)	PP1 inh 30 | PP1 inh confirm 16 | PP5 inh counter inactive
O=C(NN=C1CCN(Cc2ccccc2)CC1)c1ccccc1O	none
COc1cccc(C(C)(O)c2nc(-c3ccc(F)cc3OC)cs2)c1 (stereo not given)	none (no result: core dimer inh, PP1 inh, CTSL1 counter, PP5 primary)
O=c1cc(-c2ccc([N+](=O)[O-])cc2)nc2cc(-c3ccc(F)cc3)[nH]n12	PP1 inh 35 | PP1 inh confirm 34 | PP5 inh counter inactive
O=C(NCc1cccnc1)c1cccc(NS(=O)(=O)c2ccc(Br)cc2)c1	none (no result: Myeloid diff 2)
O=[N+]([O-])c1ccc(N2N=C(c3ccco3)CC2c2ccccc2)cc1 (stereo not given)	core dimer inh 87, PP1 inh 19 | PP1 inh confirm inactive | PP5 inh counter inactive
CC(C)c1nc2cc(C(=O)N3CCNC(=O)C3c3ccc(F)cc3)ccc2o1 (stereo not given)	none
Cc1ccc(Nc2cc(C)nc(NCc3ccccc3)n2)cc1	PP1 inh 18 | PP1 inh confirm inactive | PP5 inh counter inactive
CC(C)[C@H](NC(=O)c1ccccc1Cl)C(=O)Nc1nc(-c2ccccn2)cs1	PP1 inh 18 | PP1 inh confirm 27 | PP5 inh counter inactive
CC1(C)Cc2c(sc3c2c(=N)n(Cc2ccco2)c(=O)n3CC(=O)Nc2cccc(Cl)c2)CO1	PP1 inh 20.2 | PP1 inh confirm inactive | PP5 inh counter inactive
Cc1nc(NC(=O)c2cc3c(s2)CCCCC3)sc1C(=O)N(C)C	none
CC1(C)OC(=O)C=C[C@]2(C)[C@H]3CC[C@@]4(C)[C@H](C(=O)O)OC(=O)[C@H]5O[C@]54[C@]3(C)C(=O)C[C@@H]12	none (no result: core dimer inh, CTSL1 counter)
Cc1ccc(Nc2cc(C)nn2-c2nc(C)cc(=O)[nH]2)cc1	Myeloid diff 2 inconclusive, PP1 inh 26 | PP1 inh confirm 20 | PP5 inh counter inactive
CN(C)c1ccc(NC(=O)C(=O)C2C(=O)Nc3ccccc32)cc1 (stereo not given)	PP1 inh 20.8 | PP1 inh confirm inactive | PP5 inh counter inactive
Cc1cc(N2C(=O)C(O)=C(C(=O)c3ccco3)C2c2ccc(Cl)cc2)no1 (stereo not given)	PP1 inh 20 | PP1 inh confirm 17 | PP5 inh counter inactive
Cc1nnc(NC(=O)c2ccc(S(=O)(=O)N(C)Cc3ccccc3)cc2)o1	PP1 inh 38 | PP1 inh confirm 30 | PP5 inh counter inactive
O=C(Nc1cccc(-c2cn3c(n2)SCC3)c1)c1ccc2c(c1)OCO2	none
Cc1c(/C=N/n2cnnc2)c2ccccc2n1CCOc1ccc(Cl)cc1	PP1 inh 29 | PP1 inh confirm inactive | PP5 inh counter inactive
COC(=O)C1=C(C)OC(N)=C(C#N)C1c1ccccc1F (stereo not given)	none
O=C(OCC#CCSc1nnc(-c2cccc3ccccc23)o1)c1ccc2ccccc2c1	none (no result: core dimer inh, PP1 inh, CTSL1 counter, PP5 primary)
CCOc1ccccc1NC(=O)COC(=O)Cc1ccc(-c2ccccc2)cc1	PP1 inh 21 | PP1 inh confirm 16 | PP5 inh counter inactive
Cc1ccc(-c2cc(Cc3ccccn3)c(=O)[nH]n2)cc1	none
Cc1c(NS(=O)(=O)c2ccc3c(c2)c(=O)n(C)c(=O)n3C)c(=O)n(-c2ccccc2)n1C	PP1 inh 36 | PP1 inh confirm inactive | PP5 inh counter inactive
N#CC(C#N)=Cc1ccccc1OCc1ccccc1	none (no result: Myeloid diff 2, NadD inh)
O=C(NCc1ccccc1)C1C(c2ccc3c(c2)OCO3)=Nc2ccccc2N1C(=O)c1cccc2ccccc12 (stereo not given)	none (no result: core dimer inh, NadD inh, PP1 inh, CTSL1 counter, PP5 primary)
Cc1cc(C(F)(F)F)c2c(N)c(C(=O)NC3CC3)sc2n1	none
O=C(O)C1C2CCC(C2)C1C(=O)NCCc1cccc(Cl)c1 (stereo not given)	none
Cc1ccc(Cc2nnc(SCC(=O)Nc3ccccc3)n(N)c2=O)cc1	none
C=CCn1c(SCC(=O)N2CCOCC2)nc2scc(-c3ccco3)c2c1=O	none
CCOc1ccc(NCc2nnc(SCc3ccc(Cl)cc3)n2-c2ccccc2)cc1	PP1 inh 18 | PP1 inh confirm inactive | PP5 inh counter inactive
Cc1cc(N2C(=O)C(O)=C(C(=O)c3ccco3)C2c2cccc(Oc3ccccc3)c2)no1 (stereo not given)	PP1 inh 25 | PP1 inh confirm 26 | PP5 inh counter inactive
Cc1ccc(NC(=O)Cn2c(O)c(N=NC(N)=S)c3ccccc32)cc1	PP1 inh 21 | PP1 inh confirm inactive | PP5 inh counter inactive
Cc1ccc(NC(=O)/C(=C\c2ccc([N+](=O)[O-])cc2)NC(=O)c2ccccc2)cc1	none
COCc1nnc(NC(=O)c2ccc(S(=O)(=O)N(C)Cc3ccccc3)cc2)o1	PP1 inh 22 (no result: Myeloid diff 2) | PP1 inh confirm 17 | PP5 inh counter inactive
O=C(NCc1cccc(Cl)c1)N1CCN(S(=O)(=O)c2ccccc2F)CC1	none
COC(CN(C)C(=O)c1cn(C)c2ccc(S(=O)(=O)N(C)C3CCCCC3)cc2c1=O)OC	none
c1ccc(CCNc2nc(-c3ccccn3)cs2)cc1	PP1 inh 35 | PP1 inh confirm 44 | PP5 inh counter inactive
O=C(O)C1Nc2ccc(Br)cc2C2C=CCC12 (stereo not given)	NadD inh 31, PP1 inh 38 | PP1 inh confirm inactive | PP5 inh counter inactive
COc1ccc(NC(=O)NNC(=O)c2ccc(-c3ccccc3)cc2)cc1	PP1 inh 28 | PP1 inh confirm 22 | PP5 inh counter inactive
COc1ccc(NC(=O)c2ccc(-c3c(C)noc3C)c3ccoc23)cc1	none (no result: core dimer inh, PP1 inh, CTSL1 counter, PP5 primary)
Cc1ccc(CN2C(=O)C3CCCN3c3ccc(C#N)cc32)cc1 (stereo not given)	PP1 inh 18 (no result: Myeloid diff 2, NadD inh) | PP1 inh confirm inactive | PP5 inh counter inactive
CCCc1cc(C(=O)Nc2cccc(C(C)=O)c2)no1	none
CCOc1ccc2nc3cc(NCc4ccc(OC)cc4)ccc3c(N)c2c1	Myeloid diff 2 active, NadD inh 46.8, PP1 inh 65.0, PP5 primary 15.0 | PP1 inh confirm 15.8 | PP5 inh counter 38.1
COC(=O)CC1(c2cccc3ccccc23)C(=O)c2ccccc2C1=O	none
Cc1cc(C)n2nc(C(=O)N/N=C/c3cccc(Cl)c3)nc2n1	PP1 inh 17.8 | PP1 inh confirm inactive | PP5 inh counter inactive
COc1ccc(S(=O)(=O)N2CCN(c3nc(-c4cccnc4)nc4ccccc34)CC2)cc1	PP1 inh 21 (no result: core dimer inh, CTSL1 counter) | PP1 inh confirm 17 | PP5 inh counter inactive
CCN1CCN(C(=O)c2cccc(OC3CCN(S(C)(=O)=O)CC3)c2)[C@@H](C)C1=O	none
COc1ccc(C(CC(=O)c2ccccc2)C2CCCCC2=O)cc1 (stereo not given)	none
